Data from ChEMBL document CHEMBL1154725, “Synthesis and antitumor evaluation of novel diarylsulfonylurea derivatives: molecular modeling applications” (2010).

Experiments:
Format in all cases: functional
EKVX = test: Growth inhibition of human EKVX cells after 48 hrs
Method in brief: (§1)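 NCI in vitro human tumour cell line screen (about 60 lines, nine subpanels). Compounds dissolved in DMSO, diluted in phosphate-buffered saline (final DMSO under 1%), tested at five concentrations from 0.01 to 100, in duplicate wells. Cells at 6 × 10⁴ cells/mL, 37 °C, 5% CO₂, 48 h. GI50 (50% decrease in net growth) taken from log concentration versus % growth inhibition curves; subpanel values are subpanel mean-graph midpoints.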

HCC 2998 = test: Growth inhibition of human HCC2998 cells after 48 hrs; conditions: HCC 2998, 48 h; method in brief: as §1
UACC-257 = test: Growth inhibition of human UACC257 cells after 48 hrs; conditions: UACC-257, 48 h; method in brief: as §1
MCF7 = test: Growth inhibition of human MCF7 cells after 48 hrs; conditions: MCF7, 48 h; method in brief: as §1
Leukemia cell = test: Growth inhibition of human Leukemia cells after 48 hrs; method in brief: as §1
NSCLC = test: Growth inhibition of human NSCLC cell after 48 hrs; method in brief: as §1
[1] = Growth inhibition of human Colon cancer cells after 48 hrs; conditions: Cancer cell lines; method in brief: as §1
[2] = Growth inhibition of human CNS cancer cells after 48 hrs; conditions: Cancer cell lines; method in brief: as §1
Melanoma cell = test: Growth inhibition of human Melanoma cells after 48 hrs; method in brief: as §1
[3] = Growth inhibition of human Ovarian cancer cells after 48 hrs; conditions: Cancer cell lines; method in brief: as §1
[4] = Growth inhibition of human Renal cancer cells after 48 hrs; conditions: Cancer cell lines; method in brief: as §1
[5] = Growth inhibition of human Prostate cancer cells after 48 hrs; conditions: Cancer cell lines; method in brief: as §1
[6] = Growth inhibition of human Breast cancer cells after 48 hrs; conditions: Cancer cell lines; method in brief: as §1
OVCAR-3 = test: Growth inhibition of human OVCAR-3 cells after 48 hrs; conditions: OVCAR-3, 48 h; method in brief: as §1

Row | Structure (SMILES) | GI50 (HCC 2998) [µM] | GI50 (MCF7) [µM] | GI50 (Leukemia cell) [µM] | GI50 (Melanoma cell) [µM] | GI50 (OVCAR-3) [µM] | GI50 (EKVX) [µM] | GI50 (UACC-257) [µM] | GI50 (NSCLC) [µM] | GI50 [1] [µM] | GI50 [2] [µM] | GI50 [3] [µM] | GI50 [4] [µM] | GI50 [5] [µM] | GI50 [6] [µM]
1 | NNC(=O)c1c(NC(=O)NS(=O)(=O)c2ccccc2)sc2c1CCCCC2 | 0.9 | 4.2 | 30.3 | 4.5 | > 100 | > 100 | 2.8 | 10.5 | 3.5 | > 100 | 1.5 | > 100 | 15.8 | 4.5
2 | O=c1[nH]c2sc3c(c2c(=O)n1S(=O)(=O)c1ccccc1)CCCCC3 | 19.5 | > 100 | 42.2 | 26.2 | > 100 | 3.8 | > 100 | 9.3 | 20.5 | 81.3 | 34.2 | 50.2 | 34.2 | 22.5
3 | CCCCNC(=O)c1c(NC(=O)NS(=O)(=O)c2ccccc2)sc2c1CCCCC2 |  |  | > 100 | 76.7 |  |  |  | 30.3 | 65.2 | 85.3 | > 100 | 72.3 | 92.6 | 85.2
4 | CCCNC(=O)c1c(NC(=O)NS(=O)(=O)c2ccccc2)sc2c1CCCCC2 | > 100 | > 100 | 42.2 | 65.3 | > 100 | 6.2 | > 100 | 54.2 | 85.3 | 72.5 | 76.5 | 80.3 | 90.2 | 70.3
5 | O=C(Nc1sc2c(c1C(=O)N1CCN(c3ccccc3)CC1)CCCCC2)NS(=O)(=O)c1ccccc1 | 16.9 | > 100 | > 100 | 52.3 | 11.9 | > 100 | > 100 | 36.2 | 11.5 | 55.8 | 36.2 | 65.2 | 60.3 | 58.2
6 | CN1CCN(C(=O)c2c(NC(=O)NS(=O)(=O)c3ccccc3)sc3c2CCCCC3)CC1 | 15.3 | > 100 | > 100 | 61.2 | > 100 | > 100 | > 100 | 22.3 | 9.2 | 56.2 | 31.3 | 42.3 | 80.2 | 49.2

Continued, in another order:

Row | GI50 (HCC 2998) [µM] | GI50 (MCF7) [µM] | GI50 (Leukemia cell) [µM] | GI50 (Melanoma cell) [µM] | GI50 (OVCAR-3) [µM] | Structure (SMILES) | GI50 (EKVX) [µM] | GI50 (UACC-257) [µM] | GI50 (NSCLC) [µM] | GI50 [1] [µM] | GI50 [2] [µM] | GI50 [3] [µM] | GI50 [4] [µM] | GI50 [5] [µM] | GI50 [6] [µM]
7 | 6.3 | > 100 | 18.6 | 32.3 | 15.2 | O=C(Nc1sc2c(c1C(=O)NNc1ccccc1)CCCCC2)NS(=O)(=O)c1ccccc1 | > 100 | > 100 | 16 | 7 | 30.9 | 15.2 | 26.3 | > 100 | 18.5
8 | 2.9 | 8.3 | 30.6 | 4.2 | > 100 | O=C(Nc1sc2c(c1C(=O)NNc1ccc(Cl)cc1)CCCCC2)NS(=O)(=O)c1ccccc1 | > 100 | > 100 | 8.6 | 1.2 | 12 | 7.5 | > 100 | 14.5 | 5.9
9 | 1.6 | > 100 | > 100 | 31.3 | 14.8 | O=C(Nc1sc2c(c1C(=O)NNc1ccc(Br)cc1)CCCCC2)NS(=O)(=O)c1ccccc1 | > 100 | > 100 | 11.5 | 1.6 | 25.5 | 10.2 | 11.5 | > 100 | 5.3
